# Laboratory results taken from ChEMBL document CHEMBL4033712, “Synthesis and biological evaluation of new C-12(α/β)-(N-) sulfamoyl-phenylamino-14-deoxy-andrographolide derivatives as potent anti-cancer agents” (Bioorg Med Chem Lett, 2017).
# What was measured:
# Type in all cases: functional
# [1] = tested on: HOP-92; experiment: Anticancer activity against human HOP92 cells assessed as cell growth at 10 uM after 48 hrs by sulforhodamine B assay relative to control; conditions: HOP-92, 48 h, read-out: Activity
# Outline: (§1)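 Single-dose NCI-60 panel screen: compound added at 10 µM and the culture incubated 48 h. The end point was read by protein staining with sulforhodamine B. The value is percent growth of treated cells relative to untreated control cells, reported as a mean graph across the panel.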
# [2] = tested on: ACHN; experiment: Growth inhibition of human ACHN cells incubated for 48 hrs by sulforhodamine B assay
# Outline: (§2)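 NCI-60 five-dose screen at 0.01, 0.1, 1, 10 and 100 µM, 48 h incubation, sulforhodamine B end point. GI50 (50% decrease in net growth), TGI (total growth inhibition) and LC50 (net 50% loss of initial cells) taken from log concentration versus % growth inhibition curves.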
# [3] = tested on: MDA-MB-435; experiment: Growth inhibition of human MDA-MB-435 cells incubated for 48 hrs by sulforhodamine B assay; conditions: MDA-MB-435, 48 h; outline: as §2
# [4] = tested on: UACC-257; experiment: Growth inhibition of human UACC257 cells incubated for 48 hrs by sulforhodamine B assay; conditions: UACC-257, 48 h
# Outline: (§3)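 NCI 60 human tumour cell line panel, five-dose study at 0.01, 0.1, 1, 10 and 100 µM, 48 h incubation. Sulforhodamine B protein-binding dye end point. GI50 (50% decrease in net cell growth), TGI (total growth inhibition) and LC50 (net 50% loss of initial cells) read from log concentration versus % growth inhibition curves.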
# [5] = tested on: SW-620; experiment: Growth inhibition of human SW620 cells incubated for 48 hrs by sulforhodamine B assay; conditions: SW-620, 48 h; outline: as §3
# [6] = tested on: SK-MEL-2; experiment: Growth inhibition of human SK-MEL-2 cells incubated for 48 hrs by sulforhodamine B assay; conditions: SK-MEL-2, 48 h; outline: as §3
# [7] = tested on: HCT-116; experiment: Growth inhibition of human HCT116 cells incubated for 48 hrs by sulforhodamine B assay; conditions: HCT-116, 48 h; outline: as §2
# [8] = tested on: BT-549; experiment: Growth inhibition of human BT549 cells incubated for 48 hrs by sulforhodamine B assay; conditions: BT-549, 48 h; outline: as §2
# [9] = tested on: SR; experiment: Growth inhibition of human SR cells incubated for 48 hrs by sulforhodamine B assay; outline: as §3
# [10] = tested on: SF-539; experiment: Anticancer activity against human SF539 cells assessed as cell growth at 10 uM after 48 hrs by sulforhodamine B assay relative to control; conditions: SF-539, 48 h, read-out: Activity; outline: as §1
# [11] = tested on: PC-3; experiment: Growth inhibition of human PC3 cells incubated for 48 hrs by sulforhodamine B assay; conditions: PC-3, 48 h; outline: as §2
# [12] = tested on: SF-268; experiment: Growth inhibition of human SF268 cells incubated for 48 hrs by sulforhodamine B assay; conditions: SF-268, 48 h; outline: as §3
# [13] = tested on: SK-MEL-5; experiment: Growth inhibition of human SK-MEL-5 cells incubated for 48 hrs by sulforhodamine B assay; conditions: SK-MEL-5, 48 h; outline: as §3
# [14] = tested on: SNB-75; experiment: Growth inhibition of human SNB75 cells incubated for 48 hrs by sulforhodamine B assay; conditions: SNB-75, 48 h; outline: as §3
# [15] = tested on: HOP-92; experiment: Growth inhibition of human HOP92 cells incubated for 48 hrs by sulforhodamine B assay; conditions: HOP-92, 48 h; outline: as §2
# [16] = tested on: CCRF-CEM; experiment: Growth inhibition of human CCRF-CEM cells incubated for 48 hrs by sulforhodamine B assay; outline: as §2
# [17] = tested on: SF-295; experiment: Growth inhibition of human SF295 cells incubated for 48 hrs by sulforhodamine B assay; conditions: SF-295, 48 h; outline: as §3
# [18] = tested on: CAKI-1; experiment: Growth inhibition of human Caki1 cells incubated for 48 hrs by sulforhodamine B assay; conditions: CAKI-1, 48 h; outline: as §2
# [19] = tested on: HOP-62; experiment: Growth inhibition of human HOP62 cells incubated for 48 hrs by sulforhodamine B assay; conditions: HOP-62, 48 h; outline: as §2
# [20] = tested on: U-251; experiment: Growth inhibition of human U251 cells incubated for 48 hrs by sulforhodamine B assay; conditions: U-251, 48 h; outline: as §3
# [21] = tested on: NCI-H460; experiment: Growth inhibition of human NCI-H460 cells incubated for 48 hrs by sulforhodamine B assay; conditions: NCI-H460, 48 h; outline: as §2
# [22] = tested on: T47D; experiment: Growth inhibition of human T47D cells incubated for 48 hrs by sulforhodamine B assay; outline: as §3
# [23] = tested on: K562; experiment: Growth inhibition of human K562 cells incubated for 48 hrs by sulforhodamine B assay; conditions: K562, 48 h; outline: as §2
# [24] = tested on: Hs-578T; experiment: Growth inhibition of human Hs 578T cells incubated for 48 hrs by sulforhodamine B assay; outline: as §2
# [25] = tested on: RXF 393; experiment: Growth inhibition of human RXF393 cells incubated for 48 hrs by sulforhodamine B assay; conditions: RXF 393, 48 h; outline: as §3
# [26] = tested on: NCI-H226; experiment: Growth inhibition of human NCI-H226 cells incubated for 48 hrs by sulforhodamine B assay; conditions: NCI-H226, 48 h; outline: as §2
# [27] = tested on: TK-10; experiment: Growth inhibition of human TK10 cells incubated for 48 hrs by sulforhodamine B assay; conditions: TK-10, 48 h; outline: as §3
# [28] = tested on: COLO 205; experiment: Growth inhibition of human COLO205 cells incubated for 48 hrs by sulforhodamine B assay; conditions: COLO 205, 48 h; outline: as §2
# [29] = tested on: KM12; experiment: Growth inhibition of human KM12 cells incubated for 48 hrs by sulforhodamine B assay; conditions: KM12, 48 h; outline: as §2
# [30] = read-out: LC50 (the source's name)
smiles,measurement,setting,value
C=C1CC[C@@H]2[C@](C)(COC(C)=O)[C@H](OC(C)=O)CC[C@@]2(C)[C@H]1CC(Nc1ccc(S(=O)(=O)Nc2ncccn2)cc1)C1=CCOC1=O (some centres not stated),growth at 10 µM,[1],56.3%
same,GI50,[2],1.72 µM
same,TGI,[2],3.27 µM
same,CC50,[2]; [30],6.2 µM
same,GI50,[3],1.58 µM
same,TGI,[3],3.77 µM
same,CC50,[3]; [30],9.04 µM
same,GI50,[4],2.34 µM
same,TGI,[4],6.07 µM
same,CC50,[4]; [30],21.9 µM
same,GI50,[5],0.86 µM
same,TGI,[5],2.25 µM
same,CC50,[5]; [30],5.36 µM
same,GI50,[6],2.36 µM
same,TGI,[6],7.2 µM
same,CC50,[6]; [30],30.4 µM
same,GI50,[7],0.87 µM
same,TGI,[7],2.49 µM
same,CC50,[7]; [30],6.51 µM
same,GI50,[8],1.64 µM
same,TGI,[8],3.39 µM
same,CC50,[8]; [30],7.04 µM
same,GI50,[9],0.31 µM
same,TGI,[9],17.2 µM
same,CC50,[9]; [30],> 100 µM
same,growth at 10 µM,[10],-69%
same,GI50,[11],2.11 µM
same,TGI,[11],5.07 µM
same,CC50,[11]; [30],17.5 µM
same,GI50,[12],1.93 µM
same,TGI,[12],4.16 µM
same,CC50,[12]; [30],8.97 µM
same,GI50,[13],1.9 µM
same,TGI,[13],3.85 µM
same,CC50,[13]; [30],7.81 µM
same,GI50,[14],1.27 µM
same,TGI,[14],3.23 µM
same,CC50,[14]; [30],8.2 µM
same,GI50,[15],3.1 µM
same,TGI,[15],8.85 µM
same,CC50,[15]; [30],31.1 µM
same,GI50,[16],0.73 µM
same,TGI,[16],3.41 µM
same,CC50,[16]; [30],> 100 µM
same,GI50,[17],6.07 µM
same,TGI,[17],18.7 µM
same,CC50,[17]; [30],44.6 µM
same,GI50,[18],1.74 µM
same,TGI,[18],4.04 µM
same,CC50,[18]; [30],9.39 µM
same,GI50,[19],3.02 µM
same,TGI,[19],6.44 µM
same,CC50,[19]; [30],21.5 µM
same,GI50,[20],1.74 µM
same,TGI,[20],3.28 µM
same,CC50,[20]; [30],6.17 µM
same,GI50,[21],1.98 µM
same,TGI,[21],4.06 µM
same,CC50,[21]; [30],8.32 µM
same,GI50,[22],2 µM
same,TGI,[22],5.46 µM
same,CC50,[22]; [30],> 100 µM
same,GI50,[23],1.73 µM
same,TGI,[23],11.7 µM
same,CC50,[23]; [30],> 100 µM
same,GI50,[24],3.54 µM
same,LC50,[24],> 100 µM
same,TGI,[24],24.4 µM
same,GI50,[25],1.95 µM
same,TGI,[25],3.58 µM
same,CC50,[25]; [30],6.6 µM
same,GI50,[26],1.63 µM
same,TGI,[26],3.57 µM
same,GI50,[27],2.77 µM
same,TGI,[27],6.03 µM
same,CC50,[27]; [30],18.3 µM
same,GI50,[28],1.78 µM
same,TGI,[28],3.8 µM
same,CC50,[28]; [30],8.11 µM
same,GI50,[29],2.33 µM
same,TGI,[29],5.54 µM
same,CC50,[29]; [30],17.8 µM
